# What was measured:
# Type in all cases: functional
# [1] = system: Mycobacterium tuberculosis; experiment: Antitubercular activity against INH-resistant Mycobacterium tuberculosis Spec.800 assessed as reduction in bacterial growth incubated for 14 days in presence of 1/2 x MIC ethambutol by MABA method; settings: Mycobacterium tuberculosis, 800, 336 h; time 14 day
# Method in brief: (§1)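 Checkerboard-type combination in Middlebrook 7H9 with 10% OADC. The test derivative at 1 to 1/32 of its MIC alone was mixed with the reference drug fixed at 1/2 its MIC. 4 ml samples were inoculated with McFarland 1 suspension and incubated 14 days at 37 °C. MIC is the lowest derivative concentration in combination that inhibited growth in liquid medium.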
# [2] = system: Mycobacterium tuberculosis; experiment: Antitubercular activity against PAS/INH/EMB/RMP-resistant Mycobacterium tuberculosis Spec.210 assessed as fractional inhibitory concentration index in presence of 1/2 x MIC isoniazid incubated for 14 days by MABA method; settings: time 14 day
# Method in brief: (§2)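 Interaction analysis in Middlebrook 7H9 with 10% OADC. Combination MICs came from mixing the derivative (1 to 1/32 MIC) with the reference drug at 1/2 MIC, and the reverse, after 14 days at 37 °C with McFarland 1 inoculum. FICI was calculated from the combination MIC values and the MICs alone.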
# [3] = system: Mycobacterium tuberculosis; experiment: Potency index, Ratio of ethambutol MIC to test compound MIC for antitubercular activity against PAS/INH/EMB/RMP-resistant Mycobacterium tuberculosis Spec.210 assessed as inhibition of microbial growth incubated for 1 week by MABA method; settings: time 1 weeks
# [4] = system: Mycobacterium tuberculosis; experiment: Potency index, Ratio of isoniazid MIC to test compound MIC for antitubercular activity against PAS/INH/EMB/RMP-resistant Mycobacterium tuberculosis Spec.210 assessed as inhibition of microbial growth incubated for 1 week by MABA method; settings: time 1 weeks
# [5] = system: Mycobacterium tuberculosis; experiment: Antitubercular activity against PAS/INH/EMB/RMP-resistant Mycobacterium tuberculosis Spec.210 assessed as reduction in bacterial growth incubated for 14 days in presence of 1/2 x MIC isoniazid by MABA method; settings: Mycobacterium tuberculosis, 210, 336 h; time 14 day
# Method in brief: (§3)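 Checkerboard-style combination in Middlebrook 7H9 broth with 10% OADC. The test derivative was varied from 1 to 1/32 of its MIC, and the reference drug was fixed at 1/2 its own MIC. Single-agent MICs were determined first by MABA. Samples of 4 ml received inoculum at 1 McFarland and were incubated 14 days at 37 °C. The endpoint was the lowest derivative concentration that inhibited growth.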
# [6] = system: Mycobacterium tuberculosis; experiment: Antitubercular activity against PAS/INH/EMB/RMP-resistant Mycobacterium tuberculosis Spec.210 assessed as streptomycin MIC incubated for 14 days in presence of streptomycin by MABA method; settings: Mycobacterium tuberculosis, 210, 336 h; time 14 day
# Method in brief: (§4)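 Combination assay in Middlebrook 7H9 broth with 10% OADC. The reference drug (INH, RMP, SM or EMB) was varied from 1 to 1/32 of its MIC, and the test derivative was fixed at 1/2 its own MIC. Single-agent MICs were determined first by MABA. Inoculum was 1 McFarland, with 14 days of incubation at 37 °C. The endpoint was the lowest reference-drug concentration that inhibited growth.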
# [7] = system: Mycobacterium tuberculosis; experiment: Antitubercular activity against INH-resistant Mycobacterium tuberculosis Spec.800 harboring InhA promoter mutation assessed as inhibition of microbial growth incubated for 1 week by MABA method; settings: time 1 weeks
# Method in brief: (§5)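 Microplate Alamar Blue assay in Middlebrook 7H9 broth with 10% OADC. Inoculum from fresh LJ culture was adjusted to McFarland 1 and diluted 1:20. DMSO stocks were two-fold serially diluted to final 0.125–512 µg/ml, with growth and sterile controls. Plates ran 1 week at 37 °C, then Alamar blue was added for 24 h. MIC is the lowest concentration preventing the blue-to-pink change.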
# [8] = system: Mycobacterium tuberculosis; experiment: Antitubercular activity against PAS/INH/EMB/RMP-resistant Mycobacterium tuberculosis Spec.210 assessed as ethambutol MIC incubated for 14 days in presence of ethambutol by MABA method; settings: Mycobacterium tuberculosis, 210, 336 h; time 14 day
# Method in brief: (§6)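 In Middlebrook 7H9 with 10% OADC, the reference drug (INH, RMP, SM or EMB) at 1 to 1/32 of its MIC alone was mixed with the test derivative fixed at 1/2 its MIC. 4 ml samples were inoculated with McFarland 1 suspension and incubated 14 days at 37 °C. MIC is the lowest drug concentration in combination that inhibited growth.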
# [9] = system: Mycobacterium tuberculosis; experiment: Antitubercular activity against PAS/INH/EMB/RMP-resistant Mycobacterium tuberculosis Spec.210 assessed as reduction in bacterial growth incubated for 14 days in presence of 1/2 x MIC rifampicin by MABA method; settings: Mycobacterium tuberculosis, 210, 336 h; time 14 day; method in brief: as §3
# [10] = system: Mycobacterium tuberculosis; experiment: Potentiation of streptomycin-induced antimycobacterial activity against INH-resistant Mycobacterium tuberculosis Spec.800 harboring InhA promoter mutation assessed as fold decrease in streptomycin MIC at 1/2X MIC incubated for 14 days in presence of streptomycin by MABA method; settings: time 14 day; method in brief: as §4
# [11] = system: Mycobacterium tuberculosis; experiment: Antitubercular activity against PAS/INH/EMB/RMP-resistant Mycobacterium tuberculosis Spec.210 assessed as fractional inhibitory concentration index in presence of 1/2 x MIC streptomycin incubated for 14 days by MABA method; settings: time 14 day; method in brief: as §2
# [12] = system: Mycobacterium tuberculosis; experiment: Antitubercular activity against INH-resistant Mycobacterium tuberculosis Spec.800 assessed as reduction in bacterial growth incubated for 14 days in presence of 1/2 x MIC isoniazid by MABA method; settings: Mycobacterium tuberculosis, 800, 336 h; time 14 day; method in brief: as §1
# [13] = system: Mycobacterium tuberculosis; experiment: Potency index, Ratio of rifampicin MIC to test compound MIC for antitubercular activity against PAS/INH/EMB/RMP-resistant Mycobacterium tuberculosis Spec.210 assessed as inhibition of microbial growth incubated for 1 week by MABA method; settings: time 1 weeks
# [14] = system: Mycobacterium tuberculosis; experiment: Antitubercular activity against PAS/INH/EMB/RMP-resistant Mycobacterium tuberculosis Spec.210 assessed as rifampicin MIC incubated for 14 days in presence of rifampicin by MABA method; settings: Mycobacterium tuberculosis, 210, 336 h; time 14 day; method in brief: as §4
# [15] = system: Mycobacterium tuberculosis; experiment: Antitubercular activity against PAS/INH/EMB/RMP-resistant Mycobacterium tuberculosis Spec.210 assessed as fractional inhibitory concentration index in presence of 1/2 x MIC ethambutol incubated for 14 days by MABA method; settings: time 14 day; method in brief: as §2
# [16] = system: Mycobacterium tuberculosis; experiment: Antitubercular activity against PAS/INH/EMB/RMP-resistant Mycobacterium tuberculosis Spec.210 assessed as reduction in bacterial growth incubated for 14 days in presence of 1/2 x MIC ethambutol by MABA method; settings: Mycobacterium tuberculosis, 210, 336 h; time 14 day; method in brief: as §3
# [17] = system: Mycobacterium tuberculosis; experiment: Antitubercular activity against INH-resistant Mycobacterium tuberculosis Spec.800 harboring InhA promoter mutation assessed as fractional inhibitory concentration index in presence of 1/2 x MIC ethambutol incubated for 14 days by MABA method; settings: time 14 day; method in brief: as §2
# [18] = system: Mycobacterium tuberculosis; experiment: Antitubercular activity against PAS/INH/EMB/RMP-resistant Mycobacterium tuberculosis Spec.210 assessed as reduction in bacterial growth incubated for 14 days in presence of 1/2 x MIC streptomycin by MABA method; settings: Mycobacterium tuberculosis, 210, 336 h; time 14 day; method in brief: as §3
# [19] = system: Mycobacterium tuberculosis; experiment: Antitubercular activity against INH-resistant Mycobacterium tuberculosis Spec.800 assessed as ethambutol MIC incubated for 14 days in presence of ethambutol by MABA method; settings: Mycobacterium tuberculosis, 800, 336 h; time 14 day; method in brief: as §6
# [20] = system: Mycobacterium tuberculosis; experiment: Antitubercular activity against PAS/INH/EMB/RMP-resistant Mycobacterium tuberculosis Spec.210 assessed as fractional inhibitory concentration index in presence of 1/2 x MIC rifampicin incubated for 14 days by MABA method; settings: time 14 day; method in brief: as §2
# [21] = system: Mycobacterium tuberculosis; experiment: Antitubercular activity against PAS/INH/EMB/RMP-resistant Mycobacterium tuberculosis Spec.210 assessed as inhibition of microbial growth incubated for 1 week by MABA method; settings: Mycobacterium tuberculosis, 210, 168 h; time 1 weeks; method in brief: as §5
SMILES,MIC [1] [µg/mL],fractional inhibitory concentration index (FICI) [2],Ratio [3],Ratio [4],MIC [5] [µg/mL],MIC [6] [µg/mL],MIC [7] [µg/mL],MIC [8] [µg/mL],MIC [9] [µg/mL],fold change (FC) [10],fractional inhibitory concentration index (FICI) [11],MIC [12] [µg/mL],Ratio [13],MIC [14] [µg/mL],fractional inhibitory concentration index (FICI) [15],MIC [16] [µg/mL],fractional inhibitory concentration index (FICI) [17],MIC [18] [µg/mL],MIC [19] [µg/mL],fractional inhibitory concentration index (FICI) [20],other results
COc1ccc(-n2nnnc2Nc2cccc(Br)c2)cc1,32,1.125,16,8,0.25,16,128,16,0.5,<=4,1.25,16,16,8,1.5,2,0.75,0.5,1,0.5,MIC [21]: 2 µg/mL
COc1ccc(-n2nnnc2Nc2ccc(Br)cc2)cc1,32,0.625,16,8,0.25,8,128,16,1,4,1,32,16,8,1.5,2,0.75,1,1,0.75,MIC [21]: 2 µg/mL
